Source: ChEMBL document CHEMBL5376013, “Design, synthesis and biological evaluation of novel morpholinopyrimidine-5-carbonitrile derivatives as dual PI3K/mTOR inhibitors” (RSC Med Chem, 2024)

Columns and labels:
Type in all cases: functional
Conditions in all cases: read-out: GI
[1] = tested on: RPMI-8226; assay: Antitumor activity against human RPMI-8226 cells assessed as growth inhibition at 10 uM relative to control
Outline: (§1)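 After drug addition, plates were incubated 48 h at 37 °C under 5% CO2. Adherent cells were fixed with cold TCA (10% final, 60 min, 4 °C) and suspension cells with 16% final TCA. Staining used 0.4% SRB in 1% acetic acid, solubilized in 10 mM trizma, read at A515. Percent growth was calculated from time-zero, control and treated absorbances.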

[2] = tested on: SK-MEL-2; assay: Antitumor activity against human SK-MEL-2 cells assessed as growth inhibition at 10 uM relative to control; outline: as §1
[3] = tested on: DU-145; assay: Antitumor activity against human DU-145 cells assessed as growth inhibition at 10 uM relative to control; outline: as §1
[4] = tested on: MOLT-4; assay: Antitumor activity against human MOLT-4 cells assessed as growth inhibition at 10 uM relative to control; outline: as §1
[5] = tested on: HCT-116; assay: Antitumor activity against human HCT-116 cells assessed as growth inhibition at 10 uM relative to control; outline: as §1
[6] = tested on: OVCAR-3; assay: Antitumor activity against human OVCAR-3 cells assessed as growth inhibition at 10 uM relative to control; outline: as §1
[7] = tested on: SN12C; assay: Antitumor activity against human SN12C cells assessed as growth inhibition at 10 uM relative to control
Outline: (§2)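 Drug exposure 48 h at 37 °C, 5% CO2. Adherent cells fixed with cold TCA (10% final), suspension cells with TCA (16% final). Stained with 0.4% SRB in 1% acetic acid, dissolved in 10 mM Tris, A515. Growth relative to time-zero and untreated control.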

[8] = tested on: SNB-19; assay: Antitumor activity against human SNB-19 cells assessed as growth inhibition at 10 uM relative to control; outline: as §2
[9] = tested on: HCT-15; assay: Antitumor activity against human HCT-15 cells assessed as growth inhibition at 10 uM relative to control; outline: as §1
[10] = tested on: UACC-257; assay: Antitumor activity against human UACC-257 cells assessed as growth inhibition at 10 uM relative to control; outline: as §2
[11] = tested on: CAKI-1; assay: Antitumor activity against human CAKI-1 cells assessed as growth inhibition at 10 uM relative to control; outline: as §1
[12] = tested on: UACC-62; assay: Antitumor activity against human UACC-62 cells assessed as growth inhibition at 10 uM relative to control; outline: as §2
[13] = tested on: MDA-MB-231; assay: Antitumor activity against human MDA-MB-231 cells assessed as growth inhibition at 10 uM relative to control; outline: as §1
[14] = tested on: U-251; assay: Antitumor activity against human U-251 cells assessed as growth inhibition at 10 uM relative to control; outline: as §2
[15] = tested on: K562; assay: Antitumor activity against human K562 cells assessed as growth inhibition at 10 uM relative to control; outline: as §1
[16] = tested on: 786-0; assay: Antitumor activity against human 786-0 cells assessed as growth inhibition at 10 uM relative to control; outline: as §1
[17] = tested on: COLO 205; assay: Antitumor activity against human COLO 205 cells assessed as growth inhibition at 10 uM relative to control; outline: as §1
[18] = tested on: HOP-62; assay: Antitumor activity against human HOP-62 cells assessed as growth inhibition at 10 uM relative to control; outline: as §1
[19] = tested on: A549; assay: Antitumor activity against human A549 cells assessed as growth inhibition at 10 uM relative to control; outline: as §1
[20] = tested on: NCI/ADR-RES; assay: Antitumor activity against human NCI-ADR-RES cells assessed as growth inhibition at 10 uM relative to control; outline: as §1
[21] = tested on: SK-MEL-5; assay: Antitumor activity against human SK-MEL-5 cells assessed as growth inhibition at 10 uM relative to control; outline: as §2
[22] = tested on: UO-31; assay: Antitumor activity against human UO-31 cells assessed as growth inhibition at 10 uM relative to control; outline: as §2
[23] = tested on: SF-539; assay: Antitumor activity against human SF-539 cells assessed as growth inhibition at 10 uM relative to control; outline: as §1
[24] = tested on: Malme-3M; assay: Antitumor activity against human Malme-3M cells assessed as growth inhibition at 10 uM relative to control; outline: as §1
[25] = tested on: PC-3; assay: Antitumor activity against human PC-3 cells assessed as growth inhibition at 10 uM relative to control; outline: as §1
[26] = tested on: MCF7; assay: Antitumor activity against human MCF7 cells assessed as growth inhibition at 10 uM relative to control; outline: as §1
[27] = tested on: NCI-H23; assay: Antitumor activity against human NCI-H23 cells assessed as growth inhibition at 10 uM relative to control; outline: as §1
[28] = tested on: SK-OV-3; assay: Antitumor activity against human SK-OV-3 cells assessed as growth inhibition at 10 uM relative to control; outline: as §2
[29] = tested on: ACHN; assay: Antitumor activity against human ACHN cells assessed as growth inhibition at 10 uM relative to control; outline: as §1
[30] = tested on: SR; assay: Antitumor activity against human SR cells assessed as growth inhibition at 10 uM relative to control; outline: as §2
[31] = tested on: CCRF-CEM; assay: Antitumor activity against human CCRF-CEM cells assessed as growth inhibition at 10 uM relative to control; outline: as §1
[32] = tested on: SK-MEL-28; assay: Antitumor activity against human SK-MEL-28 cells assessed as growth inhibition at 10 uM relative to control; outline: as §2
[33] = tested on: RXF 393; assay: Antitumor activity against human RXF 393 cells assessed as growth inhibition at 10 uM relative to control; outline: as §1
[34] = tested on: NCI-H226; assay: Antitumor activity against human NCI-H226 cells assessed as growth inhibition at 10 uM relative to control; outline: as §1
[35] = tested on: BT-549; assay: Antitumor activity against human BT-549 cells assessed as growth inhibition at 10 uM relative to control; outline: as §1
[36] = tested on: MDA-MB-468; assay: Antitumor activity against human MDA-MB-468 cells assessed as growth inhibition at 10 uM relative to control; outline: as §1
[37] = tested on: HT-29; assay: Antitumor activity against human HT-29 cells assessed as growth inhibition at 10 uM relative to control; outline: as §1
[38] = tested on: KM12; assay: Antitumor activity against human KM12 cells assessed as growth inhibition at 10 uM relative to control; outline: as §1
[39] = tested on: SNB-75; assay: Antitumor activity against human SNB-75 cells assessed as growth inhibition at 10 uM relative to control; outline: as §2
[40] = tested on: NCI-H522; assay: Antitumor activity against human NCI-H522 cells assessed as growth inhibition at 10 uM relative to control; outline: as §1
[41] = tested on: SF-268; assay: Antitumor activity against human SF-268 cells assessed as growth inhibition at 10 uM relative to control; outline: as §1
[42] = tested on: LOX IMVI; assay: Antitumor activity against human LOX IMVI cells assessed as growth inhibition at 10 uM relative to control; outline: as §1
[43] = tested on: OVCAR-4; assay: Antitumor activity against human OVCAR-4 cells assessed as growth inhibition at 10 uM relative to control; outline: as §1
[44] = tested on: T47D; assay: Antitumor activity against human T47D cells assessed as growth inhibition at 10 uM relative to control; outline: as §2
[45] = tested on: SW-620; assay: Antitumor activity against human SW-620 cells assessed as growth inhibition at 10 uM relative to control; outline: as §2
[46] = tested on: HOP-92; assay: Antitumor activity against human HOP-92 cells assessed as growth inhibition at 10 uM relative to control; outline: as §1

With `CSc1nc(-c2ccc(Cl)cc2)c(C#N)c(N2CCOCC2)n1` the inhibition of growth at 10 µM [1] was 17.9%, the inhibition of growth at 10 µM [2] was less than 1% and the inhibition of growth at 10 µM [3] was less than 1%. It also gave an inhibition of growth at 10 µM [4] of less than 1%, an inhibition of growth at 10 µM [5] of less than 1% and an inhibition of growth at 10 µM [6] of less than 1%. The inhibition of growth at 10 µM [7] was less than 1%, the inhibition of growth at 10 µM [8] was 20.1% and the inhibition of growth at 10 µM [9] was less than 1%. It also gave an inhibition of growth at 10 µM [10] of less than 1%, an inhibition of growth at 10 µM [11] of 13.7% and an inhibition of growth at 10 µM [12] of less than 1%. For the same molecule, the inhibition of growth at 10 µM [13] was less than 1%, the inhibition of growth at 10 µM [14] was less than 1% and the inhibition of growth at 10 µM [15] was 19.9%. The inhibition of growth at 10 µM [16] was 11%, the inhibition of growth at 10 µM [17] was less than 1% and the inhibition of growth at 10 µM [18] was 15.7%. The inhibition of growth at 10 µM [19] was 10.8%, the inhibition of growth at 10 µM [20] was 12% and the inhibition of growth at 10 µM [21] was less than 1%. It also gave an inhibition of growth at 10 µM [22] of 27.1%, an inhibition of growth at 10 µM [23] of less than 1% and an inhibition of growth at 10 µM [24] of 11%. The inhibition of growth at 10 µM [25] was less than 1%, the inhibition of growth at 10 µM [26] was 1% and the inhibition of growth at 10 µM [27] was 10.8%. For the same molecule, the inhibition of growth at 10 µM [28] was 11%, the inhibition of growth at 10 µM [29] was less than 1% and the inhibition of growth at 10 µM [30] was 22.7%. It also gave an inhibition of growth at 10 µM [31] of less than 1%, an inhibition of growth at 10 µM [32] of less than 1% and an inhibition of growth at 10 µM [33] of less than 1%. It also gave an inhibition of growth at 10 µM [34] of 17.5%, an inhibition of growth at 10 µM [35] of 21.8% and an inhibition of growth at 10 µM [36] of less than 1%. The inhibition of growth at 10 µM [37] was 15.3%, the inhibition of growth at 10 µM [38] was less than 1% and the inhibition of growth at 10 µM [39] was 47.8%. The inhibition of growth at 10 µM [40] was 30.2%, the inhibition of growth at 10 µM [41] was 13.9% and the inhibition of growth at 10 µM [42] was less than 1%. It also gave an inhibition of growth at 10 µM [43] of 18.2%, an inhibition of growth at 10 µM [44] of 33% and an inhibition of growth at 10 µM [45] of less than 1%. The inhibition of growth at 10 µM [46] was 21.1%.
